# Measurements reported in ChEMBL document CHEMBL3044991, “Synthesis and biological activity of 4-(4,6-disubstituted-pyrimidin-2-yloxy)phenoxy acetates” (2010).
# How the values were obtained:
# Assay type in all cases: functional
# Settings in all cases: read-out: GI
# Digitaria sanguinalis [1] = assay: Herbicidal activity against Digitaria sanguinalis (hairy crabgrass) assessed as root growth inhibition at 10 mg/L applied to germinated seeds measured after 65 hr at 28 degC
# Procedure, shortened: (§1)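 Compounds dissolved in DMF with Tween 20 and diluted in distilled water to an emulsion. Germinated seeds, usually 15 per plate, were placed on two filter papers wetted with test solution in a Petri dish. Plates were kept in the dark for 65 h at 28 (±1) ºC. Root lengths of 10 seeds per plate were measured and averaged. Blank was emulsion without compound; quizalofop-P-ethyl served as control.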
# Digitaria sanguinalis [2] = assay: Herbicidal activity against Digitaria sanguinalis (hairy crabgrass) assessed as root growth inhibition at 50 mg/L applied to germinated seeds measured after 65 hr at 28 degC; procedure, shortened: as §1
# Digitaria sanguinalis [3] = assay: Herbicidal activity against Digitaria sanguinalis (hairy crabgrass) assessed as root growth inhibition at 100 mg/L applied to germinated seeds measured after 65 hr at 28 degC; procedure, shortened: as §1
# Brassica napus [4] = assay: Herbicidal activity against Brassica napus (oilseed rape) assessed as root growth inhibition at 10 mg/L applied to germinated seeds measured after 65 hr at 28 degC; procedure, shortened: as §1
# Brassica napus [5] = assay: Herbicidal activity against Brassica napus (oilseed rape) assessed as root growth inhibition at 50 mg/L applied to germinated seeds measured after 65 hr at 28 degC; procedure, shortened: as §1
# Brassica napus [6] = assay: Herbicidal activity against Brassica napus (oilseed rape) assessed as root growth inhibition at 100 mg/L applied to germinated seeds measured after 65 hr at 28 degC; procedure, shortened: as §1
Structure (SMILES),inhibition of growth at 10 µg/mL (Digitaria sanguinalis [1]) [%],inhibition of growth at 50 µg/mL (Digitaria sanguinalis [2]) [%],inhibition of growth at 100 µg/mL (Digitaria sanguinalis [3]) [%],inhibition of growth at 10 µg/mL (Brassica napus [4]) [%],inhibition of growth at 50 µg/mL (Brassica napus [5]) [%],inhibition of growth at 100 µg/mL (Brassica napus [6]) [%]
COC(=O)COc1ccc(Oc2nc(OC)cc(OC)n2)cc1,42.8,98.5,100,22.9,34.4,39.8
CCOC(=O)COc1ccc(Oc2nc(OC)cc(OC)n2)cc1,39.9,96.2,100,13.4,31,41.1
CCCOC(=O)COc1ccc(Oc2nc(OC)cc(OC)n2)cc1,32.5,95.2,100,10.1,13.1,15.9
COc1cc(OC)nc(Oc2ccc(OCC(=O)OC(C)C)cc2)n1,32.7,96.5,100,14.6,21,25.1
CCCCOC(=O)COc1ccc(Oc2nc(OC)cc(OC)n2)cc1,41.8,96.9,100,9.5,13.4,28.3
COC(=O)COc1ccc(Oc2nc(C)cc(C)n2)cc1,44.7,97.3,100,11.9,26.7,44.7
CCOC(=O)COc1ccc(Oc2nc(C)cc(C)n2)cc1,38.5,98.4,100,14.2,32.7,58.4
CCCOC(=O)COc1ccc(Oc2nc(C)cc(C)n2)cc1,36.9,97.5,100,12.1,33.9,54.5
Cc1cc(C)nc(Oc2ccc(OCC(=O)OC(C)C)cc2)n1,35,95.1,100,9.2,14.3,26.4
CCCCOC(=O)COc1ccc(Oc2nc(C)cc(C)n2)cc1,42.6,97.6,100,21.5,34.2,50.2
CCOC(=O)[C@@H](C)Oc1ccc(Oc2cnc3cc(Cl)ccc3n2)cc1 [QUIZALOFOP-P-ETHYL],63.5,95.3,100,33.8,39.2,51.2
